Measurements as given in ChEMBL document CHEMBL1165950, “Design and synthesis of new potent anticancer pyrazoles with high FLT3 kinase inhibitory selectivity” (Bioorg Med Chem, 2010).

Experiments:
Assay type in all cases: functional
ACHN = experiment: Cytotoxicity against human ACHN cells assessed as cell growth at 0.01 uM after 48 hrs by sulforhodamine B assay; details: read-out: Activity
NCI-H226 [1] = experiment: Cytotoxicity against human NCI-H226 cells assessed as cell growth at 1 uM after 48 hrs by sulforhodamine B assay; details: NCI-H226, 48 h, read-out: Activity
MCF7 [2] = experiment: Cytotoxicity against human MCF7 cells assessed as cell growth at 100 nM after 48 hrs by sulforhodamine B assay; details: MCF7, 48 h, read-out: Activity
RXF 393 [3] = experiment: Cytotoxicity against human RXF393 cells assessed as cell growth at 10 uM after 48 hrs by sulforhodamine B assay; details: RXF 393, 48 h, read-out: Activity
SK-MEL-28 [4] = experiment: Cytotoxicity against human SK-MEL-28 cells assessed as cell growth at 100 nM after 48 hrs by sulforhodamine B assay; details: SK-MEL-28, 48 h, read-out: Activity
SR [5] = experiment: Growth inhibition of human SR cells after 48 hrs by sulforhodamine B assay
How it was run: (§1)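 NCI 60-cell screen, five-dose mode. Cells grown in RPMI 1640 with 5% FBS and 2 mM L-glutamine and plated at 5000-40,000 cells/well according to doubling time. After 24 h preincubation, a Tz plate was TCA-fixed. Five concentrations (10-fold or 1/2 log dilutions) were applied for 48 h at 37 °C. SRB staining read at 515 nm. IC50 taken from [(Ti-Tz)/(C-Tz)]×100 = 50.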

MDA-MB-435 = experiment: Cytotoxicity against human MDA-MB-435 cells assessed as cell growth at 0.01 uM after 48 hrs by sulforhodamine B assay; details: MDA-MB-435, 48 h, read-out: Activity
HCC 2998 [6] = experiment: Cytotoxicity against human HCC2998 cells assessed as cell growth at 100 nM after 48 hrs by sulforhodamine B assay; details: HCC 2998, 48 h, read-out: Activity
NCI-H226 [7] = experiment: Growth inhibition of human NCI-H226 cells after 48 hrs by sulforhodamine B assay; details: NCI-H226, 48 h; how it was run: as §1
KM12 = experiment: Cytotoxicity against human KM12 cells assessed as cell growth at 10 uM; details: read-out: Activity
How it was run: (§2)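 NCI-60 screen: cells grown in RPMI 1640 with 5% FBS and 2 mM L-glutamine, plated at 5000–40,000 cells/well according to doubling time, and preincubated 24 h at 37 °C, 5% CO2. The single 10 µM dose (DMSO stock) was added, then incubated 48 h. Cells were TCA-fixed and stained with 0.4% SRB, read at 515 nm, and growth % calculated against time-zero and control plates.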

SR [8] = experiment: Cytotoxicity against human SR cells assessed as cell growth at 100 nM after 48 hrs by sulforhodamine B assay; details: read-out: Activity
MCF7 [9] = experiment: Cytotoxicity against human MCF7 cells assessed as cell growth at 0.001 uM after 48 hrs by sulforhodamine B assay; details: MCF7, 48 h, read-out: Activity
NCI-H460 = experiment: Cytotoxicity against human NCI-H460 cells assessed as cell growth at 1 uM after 48 hrs by sulforhodamine B assay; details: NCI-H460, 48 h, read-out: Activity
SK-MEL-28 [10] = experiment: Cytotoxicity against human SK-MEL-28 cells assessed as cell growth at 10 uM after 48 hrs by sulforhodamine B assay; details: SK-MEL-28, 48 h, read-out: Activity
SK-MEL-28 [11] = experiment: Cytotoxicity against human SK-MEL-28 cells assessed as cell growth at 0.001 uM after 48 hrs by sulforhodamine B assay; details: SK-MEL-28, 48 h, read-out: Activity
PC-3 = experiment: Cytotoxicity against human PC3 cells assessed as cell growth at 10 uM after 48 hrs by sulforhodamine B assay; details: PC-3, 48 h, read-out: Activity
HCT-116 = experiment: Cytotoxicity against human HCT116 cells assessed as cell growth at 100 nM after 48 hrs by sulforhodamine B assay; details: HCT-116, 48 h, read-out: Activity
SR [12] = experiment: Cytotoxicity against human SR cells assessed as cell growth at 0.001 uM after 48 hrs by sulforhodamine B assay; details: read-out: Activity
HOP-92 = experiment: Cytotoxicity against human HOP92 cells assessed as cell growth at 10 uM; details: read-out: Activity
How it was run: (§3)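 Single-dose NCI-60 screen at 10 µM. Cells were grown in RPMI 1640 with 5% FBS and 2 mM L-glutamine, then treated for 48 h at 37 °C. Protein was measured by SRB staining with absorbance at 515 nm. Percentage growth was recorded, and inhibition percentage was calculated as 100 minus growth percentage.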

[13] = Cytotoxicity against human […] cells assessed as cell growth at 10 uM after 48 hrs by sulforhodamine B assay; details: read-out: Activity
SF-295 [14] = experiment: Cytotoxicity against human SF295 cells assessed as cell growth at 10 uM after 48 hrs by sulforhodamine B assay; details: SF-295, 48 h, read-out: Activity
RXF 393 [15] = experiment: Cytotoxicity against human RXF393 cells assessed as cell growth at 0.001 uM after 48 hrs by sulforhodamine B assay; details: RXF 393, 48 h, read-out: Activity
SK-MEL-5 = experiment: Cytotoxicity against human SK-MEL-5 cells assessed as cell growth at 1 uM after 48 hrs by sulforhodamine B assay; details: SK-MEL-5, 48 h, read-out: Activity
SF-295 [16] = experiment: Cytotoxicity against human SF295 cells assessed as cell growth at 100 nM after 48 hrs by sulforhodamine B assay; details: SF-295, 48 h, read-out: Activity
SK-MEL-28 [17] = experiment: Growth inhibition of human SK-MEL-28 cells after 48 hrs by sulforhodamine B assay; details: SK-MEL-28, 48 h; how it was run: as §1
SR [18] = experiment: Cytotoxicity against human SR cells assessed as cell growth at 1 uM after 48 hrs by sulforhodamine B assay; details: read-out: Activity
HCC 2998 [19] = experiment: Cytotoxicity against human HCC2998 cells assessed as cell growth at 1 uM after 48 hrs by sulforhodamine B assay; details: HCC 2998, 48 h, read-out: Activity
SR [20] = experiment: Cytotoxicity against human SR cells assessed as cell growth at 0.01 uM after 48 hrs by sulforhodamine B assay; details: read-out: Activity
HCC 2998 [21] = experiment: Cytotoxicity against human HCC2998 cells assessed as cell growth at 10 uM after 48 hrs by sulforhodamine B assay; details: HCC 2998, 48 h, read-out: Activity
[22] = Cytotoxicity against human […] cells assessed as cell growth at 10 uM; details: read-out: Activity; how it was run: as §2
CAKI-1 = experiment: Cytotoxicity against human Caki1 cells assessed as cell growth at 1 uM after 48 hrs by sulforhodamine B assay; details: CAKI-1, 48 h, read-out: Activity
RXF 393 [23] = experiment: Cytotoxicity against human RXF393 cells assessed as cell growth at 1 uM after 48 hrs by sulforhodamine B assay; details: RXF 393, 48 h, read-out: Activity
NCI-H226 [24] = experiment: Cytotoxicity against human NCI-H226 cells assessed as cell growth at 0.01 uM after 48 hrs by sulforhodamine B assay; details: NCI-H226, 48 h, read-out: Activity
DU-145 = experiment: Cytotoxicity against human DU145 cells assessed as cell growth at 0.01 uM after 48 hrs by sulforhodamine B assay; details: DU-145, 48 h, read-out: Activity
CCRF-CEM = experiment: Cytotoxicity against human CCRF-CEM cells assessed as cell growth at 10 uM; details: read-out: Activity; how it was run: as §3
RXF 393 [25] = experiment: Growth inhibition of human RXF393 cells after 48 hrs by sulforhodamine B assay; details: RXF 393, 48 h; how it was run: as §1
[26] = read-out: LC50 (the source's name)

For `COc1cc(C)cc(-c2c(-c3ccnc(-c4ccc(C(C)=O)cc4)c3)cnn2CC#N)c1`, the growth at 0.01 µM (ACHN) was 96%, the growth at 1 µM (NCI-H226 [1]) was 34% and the growth at 0.1 µM (MCF7 [2]) was 86%. For the same molecule, the growth at 10 µM (RXF 393 [3]) was -27%, the growth at 0.1 µM (SK-MEL-28 [4]) was 95% and the GI50 (SR [5]) was 2.87 µM. For the same molecule, the LC50 (concentration killing 50% of cells) (SR [5]) was over 100 µM, the TGI (SR [5]) was over 100 µM and the growth at 0.01 µM (MDA-MB-435) was 91%. For the same molecule, the growth at 0.1 µM (HCC 2998 [6]) was 104%, the GI50 (NCI-H226 [7]) was 5.47 µM and the TGI (NCI-H226 [7]) was over 100 µM. It also gave a CC50 (NCI-H226 [7]; [26]) of over 100 µM, a growth at 10 µM (KM12) of 80.2% and a growth at 0.1 µM (SR [8]) of 77%. For the same molecule, the growth at 0.001 µM (MCF7 [9]) was 96%, the growth at 1 µM (NCI-H460) was -9% and the growth at 10 µM (SK-MEL-28 [10]) was 46%. For the same molecule, the growth at 0.001 µM (SK-MEL-28 [11]) was 90%, the growth at 10 µM (PC-3) was 27% and the growth at 0.1 µM (HCT-116) was 73%. The growth at 0.001 µM (SR [12]) was 96%, the growth at 10 µM (HOP-92) was 23.5% and the growth at 10 µM [13] was -1%. It also gave a growth at 10 µM (SF-295 [14]) of 35%, a growth at 0.001 µM (RXF 393 [15]) of 86% and a growth at 1 µM (SK-MEL-5) of -37%. The growth at 0.1 µM (SF-295 [16]) was 85%, the GI50 (SK-MEL-28 [17]) was 7.66 µM and the TGI (SK-MEL-28 [17]) was over 100 µM. The CC50 (SK-MEL-28 [17]; [26]) was over 100 µM, the growth at 1 µM (SR [18]) was 18% and the growth at 1 µM (HCC 2998 [19]) was 2%. For the same molecule, the growth at 0.01 µM (SR [20]) was 95%, the growth at 10 µM (HCC 2998 [21]) was 5% and the growth at 10 µM [22] was 67.6%. The growth at 1 µM (CAKI-1) was 29%, the growth at 1 µM (RXF 393 [23]) was -27% and the growth at 0.01 µM (NCI-H226 [24]) was 93%. It also gave a growth at 0.01 µM (DU-145) of 100%, a growth at 10 µM (CCRF-CEM) of 53.7% and a GI50 (RXF 393 [25]) of 2.32 µM. The LC50 (concentration killing 50% of the starting cells) (RXF 393 [25]) was over 100 µM and the TGI (RXF 393 [25]) was 6.02 µM.
